Measured values published in ChEMBL document CHEMBL1124770, “Synthesis and pharmacological evaluation of amino, azido, and nitrogen mustard analogues of 10-substituted cannabidiol and 11- or 12-substituted delta 8-tetrahydrocannabinol” (1990).

Assays:
Assay type in all cases: functional
Mus musculus [1] = test: Evaluated for hypothermic activity in mice at a dose of 50 mg/Kg.
Method in brief: (§1)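 Mice dosed by tail-vein injection (0.1 mL/10 g) in ethanol/emulphor/saline (1:1:18). Body temperature change (°C) measured by previously reported methods. Vehicle and Δ9-THC positive controls run each day. Mean ± SEM; ANOVA with Dunnett's t test versus control, p < 0.05 two-tailed.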

Mus musculus [2] = test: Tail-flick latency was determined at a concentration of 50 mg/Kg.
Method in brief: (§2)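 Mice, drug suspended in ethanol/emulphor/saline (1:1:18) and given by tail-vein injection (0.1 mL/10 g). Antinociception measured as tail-flick latency (s). Vehicle and Δ9-THC positive controls run in each daily experiment. Data given as mean ± SEM. ANOVA with Dunnett's t test against control, p < 0.05 (two-tailed).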

Mus musculus [3] = test: Evaluated for catalepsy activity in mice and percentage immobility was determined at a concentration of 0 mg/Kg.
Method in brief: (§3)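 Mice, single tail-vein injection (0.1 mL/10 g) in ethanol/emulphor/saline (1:1:18). Catalepsy scored by ring test as % immobility, per previously reported methods. Vehicle and Δ9-THC positive-control groups run in each daily experiment. Mean ± SEM; ANOVA with Dunnett's t test versus control, p < 0.05 two-tailed.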

Mus musculus [4] = test: Evaluated for catalepsy activity in mice and percentage immobility was determined at a concentration of 50 mg/Kg.; method in brief: as §3
Mus musculus [5] = test: Evaluated for reduction in spontaneous locomotor activity in mice, at a dose of 0 mg/Kg
Method in brief: (§4)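 Tail-vein injection in mice (0.1 mL/10 g; ethanol/emulphor/saline 1:1:18). Spontaneous locomotor activity counted as counts/10 min, per previously reported methods. Daily vehicle and Δ9-THC positive controls. Mean ± SEM; ANOVA with Dunnett's t test, p < 0.05 two-tailed.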

Mus musculus [6] = test: Tail-flick latency was determined at a concentration of 0 mg/Kg.
Method in brief: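 Antinociception in mice by tail-flick latency (s), per previously reported methods, after tail-vein injection (0.1 mL/10 g) in ethanol/emulphor/saline (1:1:18). Vehicle and Δ9-THC controls run daily. Mean ± SEM; ANOVA with Dunnett's t test, p < 0.05 two-tailed.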

Mus musculus [7] = test: Evaluated for hypothermic activity in mice at a dose of 0 mg/Kg.; method in brief: as §1
Mus musculus [8] = test: Evaluated for reduction in spontaneous locomotor activity in mice at a dose of 50 mg/Kg; method in brief: as §4
Mus musculus [9] = test: Tail-flick latency was determined at a concentration of 10 mg/Kg.; method in brief: as §2
Mus musculus [10] = test: Evaluated for hypothermic activity in mice at a dose of 10 mg/Kg.; method in brief: as §1
Mus musculus [11] = test: Evaluated for reduction in spontaneous locomotor activity in mice at a dose of 10 mg/Kg; method in brief: as §4
Mus musculus [12] = test: Evaluated for hypothermic activity in mice at a dose of 50 ug/Kg administered intraventricularly
Method in brief: (§5)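 Intraventricular injection in mice, 5 μL volume, in ethanol/emulphor/saline (1:1:18) vehicle. Change in body temperature (°C) recorded by previously reported methods, with vehicle and Δ9-THC controls. Mean ± SEM; ANOVA with Dunnett's t test versus control, p < 0.05 two-tailed.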

Mus musculus [13] = test: Evaluated for reduction in spontaneous locomotor activity in mice at a dose of 0.3 mg/Kg; method in brief: as §4
Mus musculus [14] = test: Evaluated for catalepsy activity in mice and percentage immobility was determined at a concentration of 6 mg/Kg.; method in brief: as §3
Mus musculus [15] = test: Evaluated for reduction in spontaneous locomotor activity in mice, at a dose of 150 ug/Kg administered intraventricularly
Method in brief: (§6)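 Mice given intraventricular injection of 5 μL in ethanol/emulphor/saline (1:1:18). Spontaneous locomotor activity recorded as counts/10 min by previously reported methods, alongside vehicle and Δ9-THC controls. Mean ± SEM; ANOVA with Dunnett's t test, p < 0.05 two-tailed.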

Mus musculus [16] = test: Evaluated for hypothermic activity in mice at a dose of 150 ug/Kg administered intraventricularly; method in brief: as §5
Mus musculus [17] = test: Tail-flick latency was determined at a concentration of 6 mg/Kg.; method in brief: as §2
Mus musculus [18] = test: Evaluated for catalepsy activity in mice and percentage immobility was determined at a concentration of 3 mg/Kg.; method in brief: as §3
Mus musculus [19] = test: Evaluated for reduction in spontaneous locomotor activity in mice, at a dose of 50 ug/Kg administered intraventricularly; method in brief: as §6
Mus musculus [20] = test: Evaluated for reduction in spontaneous locomotor activity in mice, at a dose of 6 mg/Kg; method in brief: as §4
Mus musculus [21] = test: Tail-flick latency was determined at a concentration of 50 ug/Kg administered intraventricularly
Method in brief: (§7)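 Mice, injected intraventricularly in 5 μL of ethanol/emulphor/saline (1:1:18) vehicle. Doses given as μg amounts. Antinociception read as tail-flick latency (s), alongside vehicle control. Values reported as mean ± SEM. ANOVA with Dunnett's t test versus control, significance at p < 0.05 (two-tailed).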

Mus musculus [22] = test: Evaluated for hypothermic activity in mice at a dose of 30 mg/Kg.; method in brief: as §1
Mus musculus [23] = test: Evaluated for hypothermic activity in mice at a dose of 6 mg/Kg.; method in brief: as §1
Mus musculus [24] = test: Evaluated for reduction in spontaneous locomotor activity in mice, at a dose of 100 ug/Kg administered intraventricularly; method in brief: as §6
Mus musculus [25] = test: Evaluated for reduction in spontaneous locomotor activity in mice, at a dose of 30 mg/Kg; method in brief: as §4
Mus musculus [26] = test: Tail-flick latency was determined at a concentration of 0 ug/Kg administered intraventricularly
Method in brief: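 Tail-flick latency (s) in mice after intraventricular injection (5 μL) of ethanol/emulphor/saline (1:1:18) vehicle, measured by previously reported methods. Mean ± SEM; ANOVA with Dunnett's t test, p < 0.05 two-tailed.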

Mus musculus [27] = test: Tail-flick latency was determined at a concentration of 3 mg/Kg.; method in brief: as §2
Mus musculus [28] = test: Evaluated for catalepsy activity in mice and percentage immobility was determined at a concentration of 30 mg/Kg.; method in brief: as §3
Mus musculus [29] = test: Evaluated for hypothermic activity in mice at a dose of 0.3 mg/Kg.; method in brief: as §1
Mus musculus [30] = test: Evaluated for hypothermic activity in mice at a dose of 0 ug/Kg administered intraventricularly; method in brief: as §5
Mus musculus [31] = test: Evaluated for hypothermic activity in mice at a dose of 3 mg/Kg.; method in brief: as §1
Mus musculus [32] = test: Tail-flick latency was determined at a concentration of 0.3 mg/Kg.; method in brief: as §2
Mus musculus [33] = test: Evaluated for hypothermic activity in mice at a dose of 100 ug/Kg administered intraventricularly; method in brief: as §5
Mus musculus [34] = test: Tail-flick latency was determined at a concentration of 100 ug/Kg administered intraventricularly
Mus musculus [35] = test: Evaluated for reduction in spontaneous locomotor activity in mice, at a dose of 0 ug/Kg administered intraventricularly; method in brief: as §6
Mus musculus [36] = test: Evaluated for catalepsy activity in mice and percentage immobility was determined at a concentration of 0.3 mg/Kg.; method in brief: as §3
Mus musculus [37] = test: Tail-flick latency was determined at a concentration of 30 mg/Kg.; method in brief: as §2
Mus musculus [38] = test: Evaluated for reduction in spontaneous locomotor activity in mice, at a dose of 3 mg/Kg; method in brief: as §4
Mus musculus [39] = test: Tail-flick latency was determined at a concentration of 150 ug/Kg administered intraventricularly; method in brief: as §7

CCCCCc1cc(OC(C)=O)c2c(c1)OC(C)(C)[C@@H]1CC=C(CN(CCCl)CCCl)CC21.Cl (stereo partly specified)
Temperature (Mus musculus [1]): <-3.3 °C
Tail flick latency (Mus musculus [2]): 0.6 s
Immobility (Mus musculus [3]): 4%
Immobility (Mus musculus [4]): <31%
Spont activity (Mus musculus [5]): 51 Counts 10min-1
Tail flick latency (Mus musculus [6]): 0.5 s
Temperature (Mus musculus [7]): -1.8 °C
Spont activity (Mus musculus [8]): 26 Counts 10min-1

CCCCCc1cc(O)c2c(c1)OC(C)(C)[C@@H]1CC=C(CNCC)CC21.Cl (stereo partly specified)
Tail flick latency (Mus musculus [9]): <2.6 s
Temperature (Mus musculus [10]): <-3.8 °C
Spont activity (Mus musculus [11]): 54 Counts 10min-1
Spont activity (Mus musculus [5]): 49 Counts 10min-1
Tail flick latency (Mus musculus [6]): 0.5 s
Temperature (Mus musculus [7]): -1.8 °C

CCCCCc1cc(O)c2c(c1)OC(C)(C)[C@@H]1CCC(C)=C[C@@H]21 [DRONABINOL]
Temperature (Mus musculus [12]): -2.3 °C
Spont activity (Mus musculus [13]): 70 Counts 10min-1
Immobility (Mus musculus [14]): <42%
Spont activity (Mus musculus [15]): <33 Counts 10min-1
Temperature (Mus musculus [16]): <-5.5 °C
Tail flick latency (Mus musculus [17]): <4.9 s
Immobility (Mus musculus [18]): <25%
Spont activity (Mus musculus [19]): 46 Counts 10min-1
Spont activity (Mus musculus [20]): <23 Counts 10min-1
Tail flick latency (Mus musculus [21]): <1.6 s
Temperature (Mus musculus [22]): <-5.1 °C
Temperature (Mus musculus [23]): <-2.9 °C
Spont activity (Mus musculus [24]): <41 Counts 10min-1
Spont activity (Mus musculus [25]): <7 Counts 10min-1
Tail flick latency (Mus musculus [26]): -0.2 s
Tail flick latency (Mus musculus [27]): <2.9 s
Immobility (Mus musculus [3]): 8%
Immobility (Mus musculus [28]): <57%
Temperature (Mus musculus [29]): -1 °C
Spont activity (Mus musculus [5]): 54 Counts 10min-1
Temperature (Mus musculus [30]): -2.2 °C
Temperature (Mus musculus [31]): <-2.4 °C
Tail flick latency (Mus musculus [32]): <2 s
Temperature (Mus musculus [33]): -3.6 °C
Tail flick latency (Mus musculus [34]): <2.3 s
Spont activity (Mus musculus [35]): 103 Counts 10min-1
Tail flick latency (Mus musculus [6]): 0.6 s
Immobility (Mus musculus [36]): 9%
Temperature (Mus musculus [7]): -1.1 °C
Tail flick latency (Mus musculus [37]): <5.1 s
Spont activity (Mus musculus [38]): <30 Counts 10min-1
Tail flick latency (Mus musculus [39]): <4 s
